Screening results (PubChem)
In the library only some 4% were active in any assay of this set; here they are far more common.
TAAR1 antag: antagonists of human TAAR1; Q96RJ0; CHO RD-HGA16 TAAR1, Fluo-8 calcium fluorescence, antagonist; inhibition, % at 3 µM; actives 1.5% (n = 360,000); AID 624466;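 active means inhibition above a per-plate cutoff, the mean inhibition of test compounds on that plate plus 3 SD, cut at about 49% in these data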;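 further: 0% = DMSO plus EC80 beta-PEA response and 100% = DMSO alone without agonist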
Target sequence (Q96RJ0 whole entry, looked up): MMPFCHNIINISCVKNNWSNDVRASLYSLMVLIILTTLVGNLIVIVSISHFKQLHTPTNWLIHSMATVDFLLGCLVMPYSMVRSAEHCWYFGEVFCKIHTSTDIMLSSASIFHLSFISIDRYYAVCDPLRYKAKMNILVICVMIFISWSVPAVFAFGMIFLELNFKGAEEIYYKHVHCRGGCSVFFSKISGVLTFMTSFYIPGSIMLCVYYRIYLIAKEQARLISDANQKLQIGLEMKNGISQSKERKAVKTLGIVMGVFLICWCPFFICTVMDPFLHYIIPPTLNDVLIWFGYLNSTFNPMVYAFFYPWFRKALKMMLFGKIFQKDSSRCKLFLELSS
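System: RD-HGA16 CHO cells with stable hTAAR1 and Gα16 | Probe or stimulus: EC80 β-phenethylamine stimulus | Dosing: 3 µM, single point | Times: Dye loading 75 min at 37 °C, then 30 min room temperature | Measured by: Fluo-8 calcium-sensitive fluorescence | Read-out basis: % inhibition of agonist calcium response | Replicates: n of 1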
CHO parental Ca: signal in parental CHO cells, OX1R antagonist counter-screen; AID 463079; parental CHO-K1, ATP-induced calcium, Fluo-8 fluorescence; actives 0.63% (n = 330,000); inhibition, % at 5.6 µM;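 active means inhibition above that plate's mean sample inhibition plus 3 SD, cut at about 26% in these data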;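 further: 0% = ATP-challenged DMSO wells and 100% = DMSO wells without ATP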
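Material: Parental CHO cells | Reagent: ATP | Compound dosing: Single nominal dose of 5.6 µM per compound | Detection: Intracellular calcium via Fluo-8 no-wash fluorescent dye | Read-out: % inhibition of ATP-induced calcium mobilization | Benchmarks: Low control ATP plus DMSO, high control DMSO only | Replicates: Singlicate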
OX1R antag-1: OX1R (human) antagonism. O43613. OX1R-expressing cells, FRET antagonist read-out. inhibition, % at 6.6 µM. actives 1.8% (n = 330,000). AID 485270; in the data active means inhibition mostly above about 38%, no sharp cut-off; inactive means mostly below about 40%;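 further: 0% = agonist challenge alone and 100% = reference antagonist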
OX1R antag-2: human HCRTR1 antagonism. O43613. CHO/OX1R cells, Fluo-8 calcium fluorescence, orexin A. actives 0.43% (n = 330,000). AID 434989. inhibition, % at 5 µM;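 active means inhibition above its plate's threshold, mean inhibition of all tested compounds on the plate plus 3 SD, cut at about 37% in these data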;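 further: 0% = orexin A challenge wells and 100% = SB-334867-A antagonist wells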
TAAR1 agonist: agonists of human TAAR1. actives 0.99% (n = 360,000). CHO RD-HGA16 TAAR1, Fluo-8 calcium fluorescence; vehicle wells 0%, saturating PEA agonist 100%. activation, % at 3 µM. Q96RJ0;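 active means activation above the mean activation of all test compounds in the run plus 3 SD, cut at about 38% in these data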
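test system = CHO RD-HGA16 cells carrying human TAAR1 plus Gα16 | schedule = 17-24 h seeding, 75 min 37 °C dye, 30 min RT | compound dosing = 3 µM single concentration | control set = DMSO and PEA EC100 | replicates = n 1 | signal = Fluo-8 fluorescence, 5 s baseline then 140 s kinetic read | measure = percent activation vs PEA EC100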
An asterisk follows results filed as active; · = no result given.

SMILES	TAAR1 antag	CHO parental Ca	OX1R antag-1	OX1R antag-2	TAAR1 agonist
COCc1cc(N2CCNC[C@@H]2C)ccc1N1C[C@@H](C)O[C@@H](C)C1	-13.5	·	·	·	1.3
O=C(CN1CCCCC1)Nc1scc2c1c(=O)oc1ccccc12	-11.1	-19.3	8.8	-17.8	5.4
COc1cccc(NC(=O)COC(=O)c2c3c(nc4ccccc24)CCC(C)C3)c1 (stereo not drawn)	45.2	-3.6	36.3*	12.6	9.7
CN(c1ccc(C(=O)N2CCCCC2)cc1)S(=O)(=O)c1ccccc1	7.5	37.6*	58.9	42.1*	10.3
CC(C)CNC(=O)C1(C)CCCN1Cc1ccc(S(C)(=O)=O)cc1 (stereo not drawn)	-26.8	·	·	·	3.1
COc1ccc(/C=N/NC(=O)c2nn(-c3ccc(Cl)cc3)c(=O)c3c(N)scc23)cc1	-12.3	-7.5	51.8*	-14.2	0.6
O=C(NCc1ccco1)C1CCN(C(=O)c2cc3sccc3n2Cc2ccc(Cl)cc2)CC1	2.6	36.9*	13.7	68.7*	32.1
O=[N+]([O-])c1ccc(S(=O)(=O)c2cccc(C(F)(F)F)c2)nc1	·	41.0*	39.7	30.8	·
CCNc1nc(C)nc2c1oc1ccccc12	20.4	-13.6	12.4	-12.8	3.8
O=C(c1ccc([N+](=O)[O-])cc1[N+](=O)[O-])N1CCc2ccccc21	-3.9	-13.0	22.6	-11.1	-0.6
COc1ccc(C(C)c2cc3c(cc2OCC(=O)O)OCO3)cc1 (stereo not drawn)	-4.6	·	·	·	-0.7
Cc1cccc(NC(=O)C2CCCN(S(=O)(=O)c3cccc4cccnc34)C2)c1 (stereo not drawn)	31.7	-16.3	53.6*	5.5	3.6
N/C(=N\c1nc2ccccc2o1)NC(=O)c1ccccc1F	20.5	-7.4	27.9	-20.1	16.8
COc1ccc(Cl)cc1NC(=O)CN(c1ccccc1)S(=O)(=O)N(C)C	-4.4	-23.6	53.4*	-11.9	5.9
O=[N+]([O-])c1cc(Br)c(Nc2ccccc2)c([N+](=O)[O-])c1	-1.0	16.4	49.7*	17.3	3.5
Cc1cc(C)cc(N(CC(=O)NCCSc2ccccn2)S(=O)(=O)c2ccccc2)c1	49.3*	-32.2	32.2	-12.4	7.4
CCN(Cc1cc2cc(C)ccc2[nH]c1=O)C(=O)c1cccc([N+](=O)[O-])c1	-13.3	-28.2	17.4	-37.1	-0.4
CCn1cc(C(=O)OCC(=O)Nc2ccc(S(=O)(=O)N3CCCC3)cc2)c(=O)c2ccc(C)nc21	-18.8	1.1	11.4	-7.0	-2.1
O=C1C(=O)c2ccccc2C(O)=C1c1ccccc1F	-30.9	-8.3	46.3*	-9.2	-1.5
O=C(NCCc1cccs1)C1CCC(=O)N(CCc2cccc(F)c2)C1 (stereo not drawn)	-9.6	-13.2	4.5	-17.4	41.8*
COc1ccc(Sc2cccc(Cl)c2)c(C(=O)O)c1	-14.5	·	·	·	-1.3
O=C(COC(=O)c1c2c(nc3ccccc13)CCCC2)Nc1ccc2c(c1)OCO2	53.7*	-25.6	37.8	-7.3	7.8
C[C@@H]1CN([C@@H](C)CO)C(=O)c2ccccc2-c2ccccc2CO[C@@H]1CN(C)Cc1ccc(Cl)c(Cl)c1	-3.6	·	·	·	6.0
COC(=O)[C@]12CCCCC=C1N(Cc1ccc3c(c1)OCO3)C(=O)[C@H](CC(=O)N1CCCCC1)C2	52.3*	·	·	·	12.1
O=c1cc(CSc2nnc(-c3cccs3)n2Cc2ccccc2)nc2sc3ccccc3n12	41.8	51.7*	54.3	5.5	1.7
SMILES	TAAR1 antag	CHO parental Ca	OX1R antag-1	OX1R antag-2	TAAR1 agonist
CCOc1cc(CNCCO)cc(Br)c1OCc1ccccc1	-9.8	-7.0	14.6	8.1	22.9
COc1cccc2sc(N(CCCN(C)C)C(=O)c3ccc(S(=O)(=O)N4CCCc5ccccc54)cc3)nc12	22.6	-0.1	12.5	-7.2	39.7*
CSc1cccc(NC(=O)C(=O)NCc2ccccc2)c1	23.8	28.4*	11.0	-8.9	27.2
Cc1cc(/C=C2\SC(=S)NC2=O)c(C)n1C	12.5	-3.4	14.6	-2.9	4.5
O=C(O)c1ccccc1NC(=S)NC(=O)c1sc2ccccc2c1Cl	-29.2	11.9	8.4	-18.6	-0.7
COc1ccc(C)cc1NC(=O)C1CCN(S(=O)(=O)c2cccc3cccnc23)CC1	22.0	-9.7	5.5	-23.8	8.6
O=S(=O)(Cc1ccccc1)Nc1ccc(F)cc1	11.1	·	·	·	-0.8
O=C(Nc1cccc(C(F)(F)F)c1)C1CCCN1S(=O)(=O)c1cccc2cccnc12 (stereo not drawn)	6.0	-20.1	91.3*	80.1*	6.0
CCCCCNc1nc(-c2ccccc2)nc(-n2ccnc2)n1	-20.2	-21.3	16.7	-24.4	-0.1
O=[N+]([O-])c1ccc(-c2ccc(S(=O)(=O)NCCN3CCCC3)cc2)cc1	-2.7	-8.3	59.1*	4.0	7.0
COc1ccc(S(=O)(=O)Oc2c(OC)cc(C(=S)N3CCOCC3)cc2OC)cc1	4.3	-16.2	11.5	-17.8	1.9
CC1(C(=O)Nc2cnc3ccccc3c2)CCN1Cc1ccccc1Cl (stereo not drawn)	45.7	·	·	·	0.6
CCc1ccc2nc(N(CCCN(C)C)C(=O)c3ccc(S(=O)(=O)N4CCCC4)cc3)sc2c1	5.8	-26.4	6.2	-29.0	25.1
Cc1cc(C)cc(NC(=O)C2CCCN(S(=O)(=O)c3c(C)noc3C)C2)c1 (stereo not drawn)	34.7	-17.4	72.3*	10.7	-1.8
Nc1ccc(S(=O)(=O)N2CCc3ccccc32)cc1	8.7	-1.2	15.9	-4.0	-0.4
O=C(O)CCC(=O)Nc1ccccc1C(=O)NCCc1ccccc1	1.7	8.0	3.8	3.2	6.0
Cc1oc(-c2ccccc2F)nc1CS(=O)(=O)CC(=O)NCCCc1ccccc1	-16.3	-3.0	18.6	-12.4	15.6
O=C1c2ccccc2-c2nc3ccccc3cc21	-11.0	-2.9	58.5*	-2.9	2.5
CCOc1ccc(-c2nc(CSCC(=O)N3CCN(c4cccc(OC)c4)CC3)c(C)o2)cc1	50.5*	75.4*	53.6*	44.4*	4.8
Cc1ccc(NCC(=O)N/N=C\c2ccc([N+](=O)[O-])o2)cc1	0.6	8.8	23.9	-1.8	2.2
CCCCNc1cccc2c1S(=O)(=O)N[C@H](CC(C)C)CO2	-11.9	·	·	·	-1.9
O=C(CCc1nc(-c2ccccc2F)no1)Nc1ccc(Oc2ccccc2)cc1	53.8*	38.8*	54.9	62.0*	12.3
CCCCN(CCCC)Cc1cc(=O)oc2ccc3ccccc3c12	-24.0	·	·	·	-0.1
CNC(=S)N1CCC(NC(=O)C(Cc2ccccc2)NC(C)=O)CC1 (stereo not drawn)	-2.8	-10.5	1.1	-20.0	6.4
CC(C)C(OC(=O)CN1C(=O)c2ccccc2C1=O)C(=O)NC1CCCC1 (stereo not drawn)	-28.5	-8.9	6.4	4.7	1.4
O=C1Nc2ccc(S(=O)(=O)NCCCO)c3cccc1c23	-13.9	·	·	·	4.7
